In ChEMBL document CHEMBL2010709, “Pinophilins A and B, inhibitors of mammalian A-, B-, and Y-family DNA polymerases and human cancer cell proliferation” (J Nat Prod, 2012):
Active and inactive are the calls of the source. The rule behind the calls is not given here.

Key:
Oryza sativa = assay: Inhibition of rice cv. Nipponbare recombinant C-terminal-His6-tagged DNA polymerase lambda expressed in Escherichia coli assessed as inhibition of incorporation of dTTP into activated DNA primer after 60 mins
[1] = target: Human immunodeficiency virus type 1 reverse transcriptase (Human immunodeficiency virus 1, UniProt Q72547); assay: Inhibition of HIV-1 reverse transcriptase assessed as inhibition of incorporation of dTTP into poly(rA)/oligo(dT)18 after 60 mins
In short: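 Enzyme (0.05 units) was preincubated with compound in DMSO at 0 °C for 10 min in Tris-HCl pH 7.5/DTT/glycerol/EDTA buffer, then reacted at 37 °C for 60 min. Substrates were poly(rA)/oligo(dT)18 (A/T = 2/1) plus dTTP for HIV-1 RT, and oligo(dT)18 (3′-OH) primer plus dTTP for calf thymus TdT. Activity was relative to uninhibited control; mean ± SE of three experiments.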

[2] = target: T1, DNA polymerase delta catalytic subunit (Homo sapiens, UniProt P28340); assay: Inhibition of human DNA polymerase delta assessed as inhibition of incorporation of dTTP into poly(dA)/oligo(dT)18 after 60 mins
T1 sequence (P28340 whole entry): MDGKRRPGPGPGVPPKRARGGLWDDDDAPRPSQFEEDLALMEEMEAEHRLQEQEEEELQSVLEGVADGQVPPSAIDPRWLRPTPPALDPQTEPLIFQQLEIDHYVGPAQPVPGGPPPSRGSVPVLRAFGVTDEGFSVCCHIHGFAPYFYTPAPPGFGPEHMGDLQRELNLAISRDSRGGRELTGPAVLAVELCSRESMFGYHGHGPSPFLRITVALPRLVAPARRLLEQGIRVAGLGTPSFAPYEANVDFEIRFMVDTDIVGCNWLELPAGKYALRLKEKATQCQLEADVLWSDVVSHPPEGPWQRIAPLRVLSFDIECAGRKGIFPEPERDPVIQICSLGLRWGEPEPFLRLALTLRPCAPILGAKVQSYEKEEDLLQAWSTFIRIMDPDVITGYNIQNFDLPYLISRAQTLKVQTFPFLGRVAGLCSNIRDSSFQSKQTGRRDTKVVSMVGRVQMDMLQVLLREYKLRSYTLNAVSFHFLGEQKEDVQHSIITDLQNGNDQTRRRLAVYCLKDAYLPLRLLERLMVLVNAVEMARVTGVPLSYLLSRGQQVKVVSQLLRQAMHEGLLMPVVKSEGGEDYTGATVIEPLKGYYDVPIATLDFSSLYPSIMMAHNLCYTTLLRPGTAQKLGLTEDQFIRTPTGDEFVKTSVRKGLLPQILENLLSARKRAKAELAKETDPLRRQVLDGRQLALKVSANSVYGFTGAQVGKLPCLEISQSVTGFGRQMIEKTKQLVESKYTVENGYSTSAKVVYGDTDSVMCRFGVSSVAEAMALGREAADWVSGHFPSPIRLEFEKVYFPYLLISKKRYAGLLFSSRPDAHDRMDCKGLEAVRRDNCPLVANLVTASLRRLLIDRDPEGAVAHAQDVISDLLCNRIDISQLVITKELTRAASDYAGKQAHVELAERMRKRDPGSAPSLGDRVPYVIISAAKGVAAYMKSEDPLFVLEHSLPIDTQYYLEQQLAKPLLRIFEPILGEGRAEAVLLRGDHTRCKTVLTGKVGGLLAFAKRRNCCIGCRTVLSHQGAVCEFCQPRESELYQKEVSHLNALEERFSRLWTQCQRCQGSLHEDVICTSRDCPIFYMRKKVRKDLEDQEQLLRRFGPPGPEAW
In short: (§1)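 Compound in DMSO was sonicated for 30 s, then held with enzyme (0.05 units final) at 0 °C for 10 min in 50 mM Tris-HCl pH 7.5, 1 mM DTT, 50% glycerol, 0.1 mM EDTA. The mixture was added to the standard reaction mix with poly(dA)/oligo(dT)18 (A/T = 2/1) and dTTP, 37 °C, 60 min. Activity was relative to no-inhibitor control; mean ± SE, three independent experiments.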

DNA polymerase iota = target: T2, DNA polymerase iota (Mus musculus, UniProt Q6R3M4); assay: Inhibition of mouse recombinant C-terminal-His6-tagged DNA polymerase iota assessed as inhibition of incorporation of dTTP into poly(dA)/oligo(dT)18 after 60 mins; in short: as §1
T2 sequence (Q6R3M4 whole entry): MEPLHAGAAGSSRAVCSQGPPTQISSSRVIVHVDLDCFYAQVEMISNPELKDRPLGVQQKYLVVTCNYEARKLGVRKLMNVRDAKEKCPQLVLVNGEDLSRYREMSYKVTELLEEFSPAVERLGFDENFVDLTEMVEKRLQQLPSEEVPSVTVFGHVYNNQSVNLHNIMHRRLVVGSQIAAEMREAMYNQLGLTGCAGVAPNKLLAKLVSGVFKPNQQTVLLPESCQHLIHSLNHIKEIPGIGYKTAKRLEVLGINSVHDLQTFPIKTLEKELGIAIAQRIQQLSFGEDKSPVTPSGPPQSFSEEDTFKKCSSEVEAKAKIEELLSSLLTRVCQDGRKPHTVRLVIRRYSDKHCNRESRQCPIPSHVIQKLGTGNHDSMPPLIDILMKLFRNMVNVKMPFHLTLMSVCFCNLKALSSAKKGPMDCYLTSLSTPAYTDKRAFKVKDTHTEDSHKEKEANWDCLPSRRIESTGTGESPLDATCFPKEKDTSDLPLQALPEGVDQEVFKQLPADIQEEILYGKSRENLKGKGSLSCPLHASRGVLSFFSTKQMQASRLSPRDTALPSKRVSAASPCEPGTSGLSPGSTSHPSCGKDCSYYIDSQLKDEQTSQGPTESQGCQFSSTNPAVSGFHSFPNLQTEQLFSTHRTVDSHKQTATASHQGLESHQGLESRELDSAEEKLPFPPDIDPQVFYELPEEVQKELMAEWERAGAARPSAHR

Thermus aquaticus = assay: Inhibition of Thermus aquaticus DNA polymerase assessed as inhibition of incorporation of dTTP into activated DNA primer after 60 mins
HCT-116 [3] = assay: Growth inhibition of against human HCT116 cells after 24 hrs by WST-1 assay; format: functional; conditions: HCT-116, 24 h
In short: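 Cancer cells were grown in McCoy's 5A with 10% FBS and penicillin/streptomycin, 37 °C, 5% CO2. Cells were seeded at 1 × 10^4 per well, cultured 12 h, then given compound (10 mM DMSO stock diluted in medium, 0.5% DMSO) for 24 h. WST-1 was added for 4 h and absorbance read at 450/630 nm. GI50 given as mean ± SE, five independent experiments.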

Escherichia coli = assay: Inhibition of Escherichia coli polymerase DNA polymerase 1 Klenow fragment assessed as inhibition of incorporation of dTTP into activated DNA primer after 60 mins
HCT-116 [4] = assay: Cell cycle arrest in human HCT116 cells assessed as accumulation at S-phase at GI50 by tritiated thymidine incorporation assay; format: functional, cell-based
[5] = Inhibition of rice cv. Nipponbare recombinant C-terminal-His6-tagged DNA polymerase lambda expressed in Escherichia coli assessed as inhibition of incorporation of dTTP into poly(dA)/oligo(dT)18 after 60 mins; parameters: species or system Oryza sativa; in short: as §1
[6] = Inhibition of human His6-tagged DNA polymerase gamma expressed using baculovirus assessed as inhibition of incorporation of dTTP into poly(dA)/oligo(dT)18 after 60 mins; in short: as §1

C/C=C/C1=CC2=CC(=O)[C@@](C)(O)[C@@H](OC(=O)c3c(C)cc(O)cc3O)[C@@H]2CO1
inhibition (Oryza sativa): inactive
IC50 [1]: > 200 µM
IC50 [2]: 68 µM
IC50 (DNA polymerase iota): 63.8 µM
inhibition (Thermus aquaticus): inactive
GI50 (HCT-116 [3]): 64.6 µM
inhibition (Escherichia coli): inactive
Activity (HCT-116 [4]): Active
IC50 [5]: > 200 µM
IC50 [6]: 67.3 µM

C/C=C/C1=CC2=CC(=O)[C@@](C)(OC(=O)c3c(C)cc(O)cc3O)[C@@H](O)[C@@H]2CO1 [PINOPHILIN A]
inhibition (Oryza sativa): inactive
IC50 [1]: > 200 µM
IC50 [2]: 54.5 µM
IC50 (DNA polymerase iota): 50.2 µM
inhibition (Thermus aquaticus): inactive
GI50 (HCT-116 [3]): 51.3 µM
inhibition (Escherichia coli): inactive
Activity (HCT-116 [4]): Active
IC50 [5]: > 200 µM
IC50 [6]: 55.6 µM

Cc1cc(O)cc(O)c1C(=O)O[C@H]1[C@@H]2COC(/C=C/CO)=CC2=CC(=O)[C@@]1(C)O [PINOPHILIN B]
inhibition (Oryza sativa): inactive
IC50 [1]: > 200 µM
IC50 [2]: 96.4 µM
IC50 (DNA polymerase iota): 91 µM
inhibition (Thermus aquaticus): inactive
GI50 (HCT-116 [3]): 92.5 µM
inhibition (Escherichia coli): inactive
Activity (HCT-116 [4]): Active
IC50 [5]: > 200 µM
IC50 [6]: 93.7 µM
